Bioassay records as filed in PubChem.
Rows were chosen to be rich in hits. Some 1% of all compounds tested hit in one or more screens of this group.
TLR4-MyD88 BLA: inhibitors of human TLR4-MyD88 binding; O00206+Q99836; HeLa CL3-4 TLR4/MyD88 BLA complementation, FRET ratio; inhibition, % at 8.4 µM; actives 0.18% (n = 200,000); in the data active = inhibition above about 25%
b-catenin transl: alters nuclear translocation of beta-catenin in HeLa cells; actives 0.3% (n = 190,000); nuclear translocation activity, % at 5 µM; AID 1665; immunofluorescence imaging;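 active = nuclear translocation activity above 50% at 5 µM, with a well cell count of 50 or more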;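 note: per-cell ratio of nuclear to cytoplasmic median beta-catenin stain intensity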
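System: Human HeLa cells, endogenous beta-catenin | Compound dosing: 5 µM primary, 0.02–20 µM confirmation | Timing: 24 h compound exposure at 37°C, 5% CO2 | Measured by: Fluorescence imaging of beta-catenin antibody stain plus DAPI | Read-out basis: % activation of per-cell nuclear versus cytoplasmic median beta-catenin signal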
TLR9-MyD88 block: TLR9-MyD88 interaction inhibition; CHO BLA complementation TLR9-MyD88, CCF4 FRET ratio; Q9NR96+Q99836; AID 504734; actives 0.21% (n = 340,000); inhibition, % at 4.98 µM;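 active = inhibition above the mean over all tested compounds plus 3 SD, cut at about 21% in these data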
NOD2-RIPK2 inh: NOD2-RIPK2 protein interaction inhibition; O43353; CHO BLA complementation NOD2-RIPK2, CCF4 ratio; inhibition, % at 4.98 µM; actives 0.38% (n = 360,000); in the data active = inhibition above about 21%
Target sequence (O43353 whole entry, looked up): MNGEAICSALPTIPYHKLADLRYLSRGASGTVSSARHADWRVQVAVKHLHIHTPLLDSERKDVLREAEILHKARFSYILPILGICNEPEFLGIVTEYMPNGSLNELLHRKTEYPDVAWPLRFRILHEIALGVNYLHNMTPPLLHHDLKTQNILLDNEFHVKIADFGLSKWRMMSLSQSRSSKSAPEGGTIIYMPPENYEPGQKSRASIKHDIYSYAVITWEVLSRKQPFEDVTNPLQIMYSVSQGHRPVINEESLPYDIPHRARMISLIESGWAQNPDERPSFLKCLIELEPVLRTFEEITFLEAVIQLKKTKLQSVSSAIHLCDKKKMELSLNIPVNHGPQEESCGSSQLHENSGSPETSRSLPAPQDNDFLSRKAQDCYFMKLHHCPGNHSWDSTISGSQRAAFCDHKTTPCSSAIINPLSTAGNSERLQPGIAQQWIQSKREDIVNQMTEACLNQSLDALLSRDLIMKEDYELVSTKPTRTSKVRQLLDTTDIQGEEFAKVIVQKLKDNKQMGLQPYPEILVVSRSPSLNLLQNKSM
Hsp70 activator: switches on Hsp70 transcription. HeLa Hsp70 promoter luciferase reporter, luminescence; scaled: vehicle 0, proteasome-inhibitor control 100%. actives 0.04% (n = 200,000). activation, % at 10 µM;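 active = activation above the mean across all tested compounds plus 3 SD, cutoff set per campaign, cut at about 5.5% in these data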
MT stabilize HCS: stabilizes microtubules in HeLa cells; AID 2205; % tubulin-high responders, % at 10 µM; actives 0.83% (n = 200,000); HeLa tubulin immunostaining HCS, 24 h; share of cells brighter than vehicle mean+2SD;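 active = plate Z-score above 3 for both tubulin-high and condensed-nucleus cell shares, with cell loss under 80%, at 10 µM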;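 note: anti alpha tubulin signal scored within the nucleus-defined area of each cell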
Large screens that a line does not name were inactive.

COc1cc(/C=C/C(=O)c2ccc(O)cc2)ccc1OCC#N	MT stabilize HCS 11
COc1ccc(CNC(=O)C2CC(c3ccc(F)cc3)=NO2)cc1 (stereo unspecified)	none
CSc1nc2ccccc2cc1/C=C(\C#N)c1ccccc1	MT stabilize HCS 36
CC1=Nc2cc(C(=O)NCCCOC(C)C)ccc2Sc2ccc(C)cc21	none
COc1ccccc1C1=NOC(COc2ccc3c(C)cc(=O)oc3c2)C1 (stereo unspecified)	b-catenin transl 96 (no result: TLR4-MyD88 BLA, TLR9-MyD88 block, Hsp70 activator, MT stabilize HCS)
Cc1ccccc1NC(=O)CSc1nc2cc3c(cc2cc1C)CCC3	MT stabilize HCS 36 (no result: b-catenin transl)
O=C(N/N=C/c1c(-c2ccccc2)[nH]c2ccccc12)c1cccnc1	MT stabilize HCS 18
CCCCN(C(C)=O)c1c(CC)nc2ccc(C(=O)Nc3cccc(OCC(=O)N(C)C)c3)cn12	none (no result: TLR4-MyD88 BLA, b-catenin transl, TLR9-MyD88 block, Hsp70 activator, MT stabilize HCS)
COc1ccc(C2c3c(-c4ccccc4O)n[nH]c3C(=O)N2Cc2ccco2)cc1 (stereo unspecified)	none (no result: TLR4-MyD88 BLA, Hsp70 activator, MT stabilize HCS)
COc1ccc(CCN2C(=O)c3[nH]nc(-c4ccccc4O)c3C2c2cccc(Cl)c2)cc1 (stereo unspecified)	MT stabilize HCS 20
CC1=C(C(=O)N2CCOCC2)CC(CC(=O)NCc2cccc3ccccc23)C(=O)N1Cc1ccccc1 (stereo unspecified)	none (no result: TLR4-MyD88 BLA, b-catenin transl, Hsp70 activator, MT stabilize HCS)
COC(=O)C1=C(Nc2ccc(C)cc2)C=C(C)C(C(=O)OC)C1c1cccc(OC)c1 (stereo unspecified)	b-catenin transl 57
Cc1ccccc1S(=O)(=O)NC1=NCCCCC1	MT stabilize HCS 14
COc1cc(C2Nc3cccc4cccc(c34)N2)cc(OC)c1OC(C)=O	MT stabilize HCS 16
O=C(N/N=C/c1ccc(-c2ccccc2Cl)o1)c1ccccc1	MT stabilize HCS 32 (no result: b-catenin transl)
O=C(CNc1cccc2ccccc12)N/N=C/C(Br)=C/c1ccccc1	MT stabilize HCS 48
N#C/C(=C\c1ccc(F)c(F)c1)C(=O)NC1CCCCC1	none
Cc1nn(CC(=O)Nc2ccc(N3CCOCC3)cc2)c(C)c1Cl	none (no result: TLR4-MyD88 BLA, b-catenin transl, Hsp70 activator, MT stabilize HCS)
O=C(/C=C/c1ccco1)N1CCN(c2ncccn2)CC1	MT stabilize HCS 9.8 (no result: b-catenin transl)
COc1ccc2c(c1)nc(-c1cccc(Br)c1)c(=O)n2C(c1ccccn1)c1nc2ccccc2[nH]1 (stereo unspecified)	none (no result: TLR4-MyD88 BLA, b-catenin transl, TLR9-MyD88 block, Hsp70 activator, MT stabilize HCS)
O=C(Nc1ccc(NC(=O)C2CC2)cc1)c1cccs1	none (no result: TLR4-MyD88 BLA, b-catenin transl, Hsp70 activator, MT stabilize HCS)
O=C(N/N=C/c1cccs1)c1n[nH]c2c1CCC2	MT stabilize HCS 25
COc1cc(C2=NOC(C(=O)NCc3ccco3)C2)cc(OC)c1OC (stereo unspecified)	b-catenin transl 60, MT stabilize HCS 23
CC1CC(C)CN(C(=O)COC(=O)CCCN2C(=O)c3cccc4cccc(c34)C2=O)C1 (stereo unspecified)	none (no result: TLR4-MyD88 BLA, b-catenin transl, Hsp70 activator, MT stabilize HCS)
COc1ccc(NC(=O)CN2C(=O)COc3ccc(S(=O)(=O)N4CCCCCC4)cc32)cc1	none (no result: TLR4-MyD88 BLA, b-catenin transl, Hsp70 activator, MT stabilize HCS)
O=C(CCC(=O)c1ccc(F)cc1)NC1CCCN(Cc2ccccc2F)C1 (stereo unspecified)	none (no result: TLR4-MyD88 BLA, b-catenin transl, Hsp70 activator, MT stabilize HCS)
COc1cccc(C2NC(=O)NC(C)=C2C(=O)Nc2ccc(C)cc2)c1 (stereo unspecified)	none
CCCN(CC(=O)Nc1ccccc1OC)C(=O)CCC(=O)c1ccc(OCC)cc1	none (no result: TLR4-MyD88 BLA, b-catenin transl, Hsp70 activator, MT stabilize HCS)
O=C(CSc1n[nH]c(-c2ccccc2O)n1)N1CCCc2ccccc21	MT stabilize HCS 48
Cc1[nH][nH]c(=O)c1C(c1c(C)[nH][nH]c1=O)c1cn(Cc2ccc(F)cc2)c2ccccc12	MT stabilize HCS 20
CS(=O)(=O)N1CCC(C(=O)Nc2cc(Cl)c(Cl)cc2Cl)CC1	none (no result: TLR4-MyD88 BLA, b-catenin transl, Hsp70 activator, MT stabilize HCS)
Cc1cc(N2CCOCC2)nc(NCc2ccccc2)n1	none
CC(C)(C)OC(=O)C[C@H]1C/C=C\C[C@H](CC(=O)N(CCO)Cc2ccccc2)C(=O)N[C@H](C(C)(C)C)COC1=O	none (no result: TLR4-MyD88 BLA, b-catenin transl, Hsp70 activator, MT stabilize HCS)
CCN1/C(=C/c2ccc3cc(C)ccc3[n+]2CC)Sc2cc(C)c(C)cc21	none
O=C(O)c1ccc(Nc2cc(Cl)c3nonc3c2[N+](=O)[O-])cc1	none
CCOC(=O)c1sc(-c2ccc(Cl)cc2Cl)nc1O	none (no result: TLR4-MyD88 BLA, Hsp70 activator, MT stabilize HCS)
